Measured values as given in ChEMBL document CHEMBL1147105, “In vitro and in vivo activities of PD 0305970 and PD 0326448, new bacterial gyrase/topoisomerase inhibitors with potent antibacterial activities versus multidrug-resistant gram-positive and fastidious organism groups” (2007).

Experiments:
Assay type in all cases: functional
Enterococcus gallinarum = test: Antibacterial activity against Enterococcus gallinarum
Streptococcus mitis = test: Antibacterial activity against Streptococcus mitis
Outline: (§1)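 Broth microdilution MIC following CLSI guidelines, in cation-adjusted Mueller-Hinton broth with 3% lysed horse blood. Plates incubated at 35°C. Clinical isolates and reference strains, with identity confirmed by standard microbiological methods.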

Enterococcus faecalis [1] = test: Antibacterial activity against VanB-resistant Enterococcus faecalis
Outline: (§2)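 Broth microdilution MIC per CLSI guidelines, incubated at 35°C. Cation-adjusted Mueller-Hinton broth for nonfastidious organisms and staphylococci. Streptococci tested in the same broth with 3% lysed horse blood. Anaerobes tested in supplemented Brucella broth inside an anaerobe chamber (5% CO2, 5% H2, 90% N2), read after 48 h. Strains were mainly recent clinical isolates with confirmed identity.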

[2] = system: Fusobacterium necrophorum; test: Antibacterial activity against Fusobacterium necrophorum
Outline: (§3)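 Anaerobic broth microdilution MIC following CLSI guidelines, in supplemented Brucella broth. Run in an anaerobe chamber under 5% CO2, 5% H2 and 90% N2 at 35°C, and read after 48 h. Reported as MIC range, MIC50 and MIC90.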

Streptococcus pneumoniae [3] = test: Antibacterial efficacy against Streptococcus pneumoniae SVI infected orally dosed CD1 mouse model; conditions: po
Outline: (§4)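 Sepsis model in female CD1 mice (6–8 weeks, 18–22 g). Lethal i.p. challenge (0.5 ml) at ≥100 median lethal doses. Streptococci were given in Todd-Hewitt broth; other organisms were given with 20% hog gastric mucin. A single oral gavage dose (0.5 ml, in 0.5% methylcellulose) was given at the time of challenge. The PD50 (mg/kg) was calculated by probit analysis.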

[4] = system: Bacteroides thetaiotaomicron; test: Antibacterial activity against Bacteroides thetaiotaomicron; outline: as §3
Staphylococcus aureus [5] = test: Antibacterial activity against oxacillin-resistant Staphylococcus aureus; outline: as §2
Klebsiella pneumoniae = test: Antibacterial activity against Klebsiella pneumoniae
Outline: (§5)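 Broth microdilution MIC following CLSI guidelines, in cation-adjusted Mueller-Hinton broth, incubated at 35°C. Recent clinical isolates and reference strains, with identity confirmed by automated and standard microbiological methods. Results reported as MIC range, MIC50 and MIC90.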

Proteus mirabilis = test: Antibacterial activity against Proteus mirabilis; outline: as §5
Streptococcus sanguinis = test: Antibacterial activity against Streptococcus sanguis; outline: as §1
[6] = system: Prevotella melaninogenica; test: Antibacterial activity against Prevotella melaninogenica; outline: as §3
Staphylococcus aureus [7] = test: Antibacterial activity against vancomycin-intermediate Staphylococcus aureus; outline: as §2
Enterobacter cloacae = test: Antibacterial activity against Enterobacter cloacae; outline: as §5
Staphylococcus aureus [8] = test: Antibacterial efficacy against ciprofloxacin and methicillin-resistant Staphylococcus aureus SA2017 infected orally dosed CD1 mouse model; outline: as §4
[9] = system: Stenotrophomonas maltophilia; test: Antibacterial activity against Stenotrophomonas maltophilia; outline: as §5
Shigella flexneri = test: Antibacterial activity against Shigella flexneri; outline: as §5
[10] = system: Staphylococcus haemolyticus; test: Antibacterial activity against Staphylococcus haemolyticus
Outline: (§6)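 Broth microdilution MIC following CLSI guidelines, in cation-adjusted Mueller-Hinton broth containing 3% lysed horse blood, incubated at 35°C. Clinical isolates with identity confirmed. Reported as MIC range, MIC50 and MIC90.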

Klebsiella aerogenes = test: Antibacterial activity against Enterobacter aerogenes; outline: as §5
Streptococcus pneumoniae [11] = test: Antibacterial activity against penicillin-resistant Streptococcus pneumoniae; outline: as §2
Haemophilus influenzae = test: Antibacterial activity against beta-lactamase negative Haemophilus influenzae
Outline: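 Broth microdilution MIC following CLSI guidelines, in Haemophilus test medium at 35°C.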

Actinomyces sp. = test: Antibacterial activity against Actinomyces sp.
Enterococcus faecium = test: Antibacterial activity against Enterococcus faecium; outline: as §2
Staphylococcus aureus [12] = test: Antibacterial efficacy against methicillin-susceptible Staphylococcus aureus UC76 infected orally dosed CD1 mouse model; conditions: UC76, po; outline: as §4
Staphylococcus aureus [13] = test: Antibacterial activity against oxacillin-susceptible Staphylococcus aureus
Outline: (§7)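 MIC by CLSI broth microdilution for nonfastidious organisms, in cation-adjusted Mueller-Hinton broth incubated at 35°C.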

Prevotella bivia = test: Antibacterial activity against Prevotella bivia; outline: as §3
Streptococcus equinus = test: Antibacterial activity against Streptococcus bovis; outline: as §1
Enterococcus faecalis [14] = test: Antibacterial activity against Enterococcus faecalis; outline: as §2
[15] = system: Staphylococcus epidermidis; test: Antibacterial activity against oxacillin-susceptible Staphylococcus epidermidis; outline: as §7
Citrobacter freundii = test: Antibacterial activity against Citrobacter freundii; outline: as §5
Enterococcus faecalis [16] = test: Antibacterial efficacy against Enterococcus faecalis MGH2 infected orally dosed CD1 mouse model; outline: as §4
Alloiococcus otitis = test: Antibacterial activity against Alloiococcus otitidis
Outline: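 MIC by broth microdilution following CLSI guidelines, in cation-adjusted Mueller-Hinton broth with 3% lysed horse blood. Incubated at 35°C and read after 48 h. Reported as MIC range, MIC50 and MIC90.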

Prevotella corporis = test: Antibacterial activity against Prevotella corporis; outline: as §3
Fusobacterium sp. = test: Antibacterial activity against Fusobacterium sp.; outline: as §3
Clostridium perfringens = test: Antibacterial activity against Clostridium perfringens; outline: as §2
Listeria monocytogenes = test: Antibacterial activity against Listeria monocytogenes; outline: as §6
Serratia marcescens = test: Antibacterial activity against Serratia marcescens; outline: as §5
Enterococcus faecalis [17] = test: Antibacterial activity against beta-lactamase positive Enterococcus faecalis; outline: as §7
Staphylococcus aureus [18] = test: Antibacterial efficacy against methicillin-resistant Staphylococcus aureus SA1417 infected orally dosed CD1 mouse model; outline: as §4
Prevotella buccae = test: Antibacterial activity against Prevotella buccae; conditions: Segatella buccae; outline: as §3
Streptococcus agalactiae = test: Antibacterial activity against Streptococcus agalactiae; outline: as §6
Citrobacter koseri = test: Antibacterial activity against Citrobacter diversus; outline: as §5
[19] = system: Enterococcus casseliflavus; test: Antibacterial activity against Enterococcus casseliflavus

Cc1c(N2CC[C@@H]([C@H](C)N)C2)c(F)cc2c(=O)n(N)c(=O)n(C3CC3)c12
0.004 µg/mL: MIC50 (Alloiococcus otitis)
0.125 µg/mL: MIC50 (Staphylococcus aureus [5]) | MIC (Staphylococcus aureus [7]) | MIC50 [10] | MIC50 (Haemophilus influenzae) | MIC50 (Staphylococcus aureus [13]) | MIC90 (Staphylococcus aureus [13]) | MIC50 (Enterococcus faecalis [14]) | MIC (Enterococcus faecalis [16]) | MIC50 (Listeria monocytogenes)
0.5 µg/mL: MIC50 (Shigella flexneri) | MIC90 [10] | MIC (Actinomyces sp.) | MIC50 (Clostridium perfringens)
2 µg/mL: MIC50 (Klebsiella pneumoniae) | MIC90 (Proteus mirabilis) | MIC90 (Enterococcus faecium) | MIC90 (Clostridium perfringens) | MIC50 (Serratia marcescens)
1 µg/mL: MIC50 (Proteus mirabilis) | MIC90 [6] | MIC50 (Enterobacter cloacae) | MIC90 (Shigella flexneri) | MIC50 (Enterococcus faecium) | MIC90 (Prevotella bivia) | MIC90 (Prevotella corporis) | MIC90 (Prevotella buccae) | MIC50 (Citrobacter koseri)
64 µg/mL: MIC90 [9]
16 µg/mL: MIC90 [4] | MIC90 (Citrobacter freundii) | MIC90 (Serratia marcescens)
4 µg/mL: MIC50 [4] | MIC90 (Klebsiella pneumoniae) | MIC90 (Enterobacter cloacae) | MIC50 (Klebsiella aerogenes) | MIC50 (Citrobacter freundii) | MIC90 (Citrobacter koseri)
0.06 µg/mL: MIC [2] | MIC (Staphylococcus aureus [12]) | MIC [15] | MIC (Fusobacterium sp.) | MIC (Enterococcus faecalis [17])
0.008 µg/mL: MIC90 (Alloiococcus otitis)
23 mg/kg: ED50 (Staphylococcus aureus [8]; read-out: PD50)
0.015 µg/mL: MIC (Streptococcus pneumoniae [3])
0.25 µg/mL: MIC50 (Enterococcus gallinarum) | MIC90 (Enterococcus gallinarum) | MIC50 (Enterococcus faecalis [1]) | MIC90 (Enterococcus faecalis [1]) | MIC90 (Staphylococcus aureus [5]) | MIC50 [6] | MIC (Staphylococcus aureus [8]) | MIC90 (Haemophilus influenzae) | MIC50 (Prevotella bivia) | MIC90 (Enterococcus faecalis [14]) | MIC50 (Prevotella corporis) | MIC90 (Listeria monocytogenes) | MIC (Staphylococcus aureus [18]) | MIC50 (Prevotella buccae) | MIC50 [19] | MIC90 [19]
1.9 mg/kg: ED50 (Staphylococcus aureus [12]; read-out: PD50)
2.7 mg/kg: ED50 (Streptococcus pneumoniae [3]; read-out: PD50)
8 µg/mL: MIC50 [9] | MIC90 (Klebsiella aerogenes)
0.03 µg/mL: MIC50 (Streptococcus mitis) | MIC90 (Streptococcus mitis) | MIC50 (Streptococcus sanguinis) | MIC90 (Streptococcus sanguinis) | MIC50 (Streptococcus pneumoniae [11]) | MIC90 (Streptococcus pneumoniae [11]) | MIC50 (Streptococcus equinus) | MIC90 (Streptococcus equinus) | MIC50 (Streptococcus agalactiae) | MIC90 (Streptococcus agalactiae)
19 mg/kg: ED50 (Enterococcus faecalis [16]; read-out: PD50)
2.5 mg/kg: ED50 (Staphylococcus aureus [18]; read-out: PD50)
